From ChEMBL document CHEMBL1155177, “Activity against human immunodeficiency virus type 1, intracellular metabolism, and effects on human DNA polymerases of 4'-ethynyl-2-fluoro-2'-deoxyadenosine” (Antimicrob Agents Chemother, 2007)

Columns and labels:
[1] = tested on: Human immunodeficiency virus 1; test: Antiviral activity against R5-HIV1MDR/G assessed as inhibition of p24 Gag protein in human PHA-PBMC by ELISA relative to X4-HIV1NL4-3; type: functional
[2] = tested on: MT4; test: Cytotoxicity against human MT4 cells by MTT assay; type: functional
[3] = Cytotoxicity against human PHA-PBMC cells by MTT assay; type: cell-based
[4] = tested on: Human immunodeficiency virus 1; test: Antiviral activity against R5-HIV1MDR/C assessed as inhibition of p24 Gag protein production in human PHA-PBMC by ELISA; type: functional, organism-based
Method in brief: (§1)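 PHA-stimulated PBMC (10^6 cells/ml; 10^5 cells/well) were infected with 50 TCID50 of HIV-1Ba-L or a primary multidrug-resistant isolate and cultured with drug in 10-fold serial dilutions. On day 7, supernatant p24 Gag was measured by automated chemiluminescent enzyme immunoassay. EC50 is the concentration that halves p24 relative to drug-free cultures. Triplicate assays.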

[5] = tested on: Human immunodeficiency virus 1; test: Ratio of EC50 for R5-HIV1MDR/MM in human PHA-PBMC to EC50 for R5-HIV1Ba-L in human PHA-PBMC; type: functional
[6] = tested on: Human immunodeficiency virus 1; test: Ratio of EC50 for X4-HIV1MDR/C in human PHA-PBMC to EC50 for X4-HIV1NL4-3 in human MT4 cells; type: functional, NL4-3
[7] = tested on: Human immunodeficiency virus 1; test: Antiviral activity against X4-HIV1 NL4-3 assessed as […] in human MT4 cells by MTT assay; type: functional, organism-based; conditions: Human immunodeficiency virus 1, NL4-3, MT4
[8] = tested on: Human immunodeficiency virus 1; test: Antiviral activity against HIV1 NL4-3 replication in human MT4 cells at 0.01 uM pretreated 24 hrs before infection assessed as protection at 1 uM by MTT assay; type: functional
[9] = tested on: Human immunodeficiency virus 1; test: Antiviral activity against HIV1 NL4-3 replication in human MT4 cells at 0.01 uM pretreated 48 hrs before infection assessed as protection at 1 uM by MTT assay; type: functional
[10] = tested on: Human immunodeficiency virus 1; test: Antiviral activity against R5-HIV1MDR/G assessed as inhibition of p24 Gag protein production in human PHA-PBMC by ELISA; type: functional, organism-based; method in brief: as §1
[11] = tested on: Human immunodeficiency virus 1; test: Antiviral activity against R5-HIV1MDR/MM assessed as inhibition of p24 Gag protein production in human PHA-PBMC by ELISA; type: functional, organism-based; method in brief: as §1
[12] = tested on: Human immunodeficiency virus 1; test: Antiviral activity against R5-HIV1Ba-L assessed as inhibition of p24 Gag protein production in human PHA-PBMC by ELISA; type: functional, organism-based; conditions: Human immunodeficiency virus 1, Ba-L; method in brief: as §1
[13] = Inhibition of human DNA polymerase gamma using calf thymus DNA as a template
Method in brief: (§2)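 Each 30-min, 37 °C reaction contained 50 mM Tris pH 8.0, 8 mM MgCl2, 60 mM KCl, 10 mM DTT, BSA, 0.3 µM [α-32P]dATP, inhibitor, and either 250 nM D21/D36 or 0.1 mg/ml activated calf thymus DNA. Enzyme was 1 unit polymerase α, 100 nM β or 2.5 nM γ. Reactions were stopped with EDTA and spotted onto DE81 filters. Incorporated dAMP was quantified by phosphorimaging to give the IC50.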

[14] = Inhibition of human DNA polymerase beta using D21/D36 DNA as a template; method in brief: as §2
[15] = Inhibition of human DNA polymerase alpha using calf thymus DNA as a template; method in brief: as §2
[16] = Inhibition of human DNA polymerase gamma using D21/D36 DNA as a template; method in brief: as §2
[17] = Inhibition of human DNA polymerase beta using calf thymus DNA as a template; method in brief: as §2
[18] = tested on: CCRF-CEM; test: Drug uptake in human CD4+CEM cells assessed as 4'-ethynyl-2-fluoro-2'-deoxyadenosine monophosphate half life at 200 nM; type: ADME, cell-based; conditions: 0.2 µM
Method in brief: (§3)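 CEM cells (10^6 cells/ml) were loaded 6 h with 200 nM [3H]-labelled nucleoside, washed thoroughly, then cultured drug-free for 0, 2, 4, 8, 12 or 24 h. Cells were extracted in 60% methanol, and mono-, di- and triphosphates were quantified by SAX HPLC with fraction scintillation counting. Values are means of 2–3 independent experiments.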

[19] = tested on: CCRF-CEM; test: Drug level in human CD4+CEM cells per 10^9 cells at 0.1 uM; type: ADME, cell-based
Method in brief: (§4)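 CEM cells (10^6 cells/ml) were incubated 6 h with 0.1, 1 or 10 µM [3H]-labelled nucleoside, then washed. Intracellular nucleosides/nucleotides were extracted in 60% methanol and separated by SAX ion-exchange HPLC on an ammonium phosphate gradient. One-minute fractions up to 40 min were scintillation-counted, and each peak plus flanking fractions were summed. Two independent experiments were run.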

[20] = tested on: Human immunodeficiency virus 1; test: Antiviral activity against HIV1 NL4-3 replication in human MT4 cells at 0.01 uM pretreated 24 hrs before infection assessed as protection at 0.01 uM by MTT assay; type: functional
[21] = tested on: CCRF-CEM; test: Drug uptake in human CD4+CEM cells assessed as 4'-ethynyl-2-fluoro-2'-deoxyadenosine triphosphate half life at 200 nM; type: ADME, cell-based; conditions: 0.2 µM; method in brief: as §3
[22] = tested on: CCRF-CEM; test: Metabolic stability of the compound in human CD4+ CEM cells assessed as 4'-ethynyl-2-fluoro-2'-deoxyadenosine diphosphate intracellular levels at 200 nM after 8 hrs; type: ADME, cell-based; conditions: 0.2 µM; method in brief: as §3
[23] = tested on: CCRF-CEM; test: Metabolic stability of the compound in human CD4+ CEM cells assessed as 4'-ethynyl-2-fluoro-2'-deoxyadenosine monophosphate intracellular levels at 200 nM after 8 hrs; type: ADME, cell-based; conditions: 0.2 µM; method in brief: as §3
[24] = tested on: CCRF-CEM; test: Metabolic stability of the compound in human CEM cells assessed as 3'-azido-2',3'-dideoxythymidine triphosphate intracellular levels at 200 nM after 24 hrs; type: ADME, cell-based; conditions: 0.2 µM; method in brief: as §3
[25] = tested on: CCRF-CEM; test: Drug level in human CD4+CEM cells assessed as increase in 4'-ethynyl-2-fluoro-2'-deoxyadenosine triphosphate level at 0.1 uM after 6 hrs; type: ADME, cell-based; method in brief: as §4
[26] = tested on: CCRF-CEM; test: Metabolic stability of the compound in human CEM cells assessed as 3'-azido-2',3'-dideoxythymidine diphosphate intracellular levels at 200 nM after 24 hrs; type: ADME, cell-based; conditions: 0.2 µM; method in brief: as §3
[27] = tested on: CCRF-CEM; test: Metabolic stability of the compound in human CEM cells assessed as 3'-azido-2',3'-dideoxythymidine monophosphate intracellular levels at 200 nM after 24 hrs; type: ADME, cell-based; conditions: 0.2 µM; method in brief: as §3
[28] = tested on: CCRF-CEM; test: Metabolic stability of the compound in human CD4+ CEM cells assessed as 4'-ethynyl-2-fluoro-2'-deoxyadenosine triphosphate intracellular levels at 200 nM after 8 hrs; type: ADME, cell-based; conditions: 0.2 µM; method in brief: as §3
[29] = tested on: CCRF-CEM; test: Drug uptake in human CD4+CEM cells assessed as 4'-ethynyl-2-fluoro-2'-deoxyadenosine diphosphate half life at 200 nM; type: ADME, cell-based; conditions: 0.2 µM; method in brief: as §3
[30] = tested on: Human immunodeficiency virus 1; test: Antiviral activity against HIV1 NL4-3 replication in human MT4 cells at 0.01 uM pretreated 48 hrs before infection assessed as protection at 0.01 uM by MTT assay; type: functional
[31] = tested on: CCRF-CEM; test: Metabolic stability of the compound in human CD4+ CEM cells assessed as 3'-azido-2',3'-dideoxythymidine diphosphate intracellular levels at 200 nM after 8 hrs; type: ADME, cell-based; conditions: 0.2 µM; method in brief: as §3
[32] = tested on: CCRF-CEM; test: Drug uptake in human CD4+CEM cells assessed as 3'-azido-2',3'-dideoxythymidine monophosphate half life at 200 nM; type: ADME, cell-based; conditions: 0.2 µM; method in brief: as §3
[33] = tested on: CCRF-CEM; test: Metabolic stability of the compound in human CD4+ CEM cells assessed as 3'-azido-2',3'-dideoxythymidine monophosphate intracellular levels at 200 nM after 8 hrs; type: ADME, cell-based; conditions: 0.2 µM; method in brief: as §3
[34] = tested on: CCRF-CEM; test: Drug uptake in human CD4+CEM cells assessed as 3'-azido-2',3'-dideoxythymidine diphosphate half life at 200 nM; type: ADME, cell-based; conditions: 0.2 µM; method in brief: as §3
[35] = tested on: CCRF-CEM; test: Drug level in human CD4+CEM cells assessed as increase in 3'-azido-2',3'-dideoxythymidine triphosphate level at 0.1 uM after 6 hrs; type: ADME, cell-based; method in brief: as §4
[36] = tested on: CCRF-CEM; test: Metabolic stability of the compound in human CD4+ CEM cells assessed as 3'-azido-2',3'-dideoxythymidine triphosphate intracellular levels at 200 nM after 8 hrs; type: ADME, cell-based; conditions: 0.2 µM; method in brief: as §3
[37] = tested on: CCRF-CEM; test: Drug uptake in human CD4+CEM cells assessed as 3'-azido-2',3'-dideoxythymidine triphosphate half life at 200 nM; type: ADME, cell-based; conditions: 0.2 µM; method in brief: as §3

CC(C)CN(C[C@@H](O)[C@H](Cc1ccccc1)NC(=O)O[C@H]1CCOC1)S(=O)(=O)c1ccc(N)cc1
fold change (FC) [1]: 10 | CC50 [2]: > 100 µM | CC50 [3]: > 100 µM | EC50 [4]: 280 nM | fold change (FC) [5]: 17 | fold change (FC) [6]: 12 | EC50 [7]: 24 nM

C[C@H](Cn1cnc2c(N)ncnc21)OCP(=O)(O)O [TENOFOVIR ANHYDROUS]
Activity [8]: 90% | Activity [9]: 64% | fold change (FC) [1]: 3 | CC50 [3]: 53 µM | EC50 [4]: 47 nM | fold change (FC) [5]: 3 | EC50 [10]: 87 nM | EC50 [11]: 82 nM | EC50 [12]: 32 nM | fold change (FC) [6]: 2

CC(C)(C)NC(=O)[C@@H]1C[C@@H]2CCCC[C@@H]2CN1C[C@@H](O)[C@H](Cc1ccccc1)NC(=O)[C@H](CC(N)=O)NC(=O)c1ccc2ccccc2n1
fold change (FC) [1]: 3 | CC50 [2]: 26 µM | CC50 [3]: 78 µM | EC50 [4]: 37 nM | fold change (FC) [5]: 28 | EC50 [10]: 26 nM | EC50 [11]: 220 nM | fold change (FC) [6]: 4

Nc1ncnc2c1ncn2[C@H]1CC[C@@H](COP(=O)(O)OP(=O)(O)OP(=O)(O)O)O1 [DDA-TRIPHOSPHATE]
IC50 [13]: 0.2 µM | IC50 [14]: 3000 nM | IC50 [15]: > 100 µM | IC50 [16]: 2000 nM | Ki [16]: 4.6 µM | IC50 [17]: 200 nM

C#C[C@]1(CO)O[C@@H](n2cnc3c(N)nc(F)nc32)C[C@@H]1O
t1/2 [18]: 8.1 h | fold change (FC) [1]: 21 | CC50 [2]: 11 µM | Drug uptake [19]: 1730 pmol | Activity [20]: 75% | CC50 [3]: 12 µM | EC50 [4]: 4 nM | fold change (FC) [5]: 8 | t1/2 [21]: 17.2 h | Activity [22]: 45% | Activity [23]: 50% | EC50 [10]: 21 nM | Activity [24]: 38% | Activity [25]: 22 | Activity [26]: 23% | Activity [27]: 31% | EC50 [11]: 3 nM | Activity [28]: 72% | EC50 [12]: 0.4 nM | fold change (FC) [6]: 4 | EC50 [7]: 1 nM | t1/2 [29]: 6.7 h | Activity [30]: 47%

Cc1cn([C@H]2C[C@H](N=[N+]=[N-])[C@@H](CO)O2)c(=O)[nH]c1=O [ZIDOVUDINE]
Activity [8]: 55% | Activity [31]: 26% | Activity [9]: 9.2% | fold change (FC) [1]: 12 | t1/2 [32]: 1.4 h | Activity [33]: 16% | CC50 [2]: > 100 µM | Drug uptake [19]: 4349 pmol | CC50 [3]: > 10 µM | EC50 [4]: 390 nM | fold change (FC) [5]: 22 | t1/2 [34]: 1.6 h | EC50 [10]: 380 nM | Activity [24]: 9% | Activity [35]: 2.4 | Activity [36]: 26% | Activity [26]: 11% | Activity [27]: 10% | EC50 [11]: 340 nM | t1/2 [37]: 2.8 h | fold change (FC) [6]: 12 | EC50 [7]: 33 nM

C#C[C@]1(COP(=O)(O)OP(=O)(O)OP(=O)(O)O)O[C@@H](n2cnc3c(N)nc(F)nc32)C[C@@H]1O
IC50 [13]: 10 µM | IC50 [14]: > 100000 nM | IC50 [15]: > 100 µM | IC50 [16]: > 100000 nM | Ki [16]: 24.4 µM | IC50 [17]: > 100000 nM
